Assays:
[1] = target: T1, SIRT6 (Homo sapiens, UniProt Q8N6T7); assay: Fluor de Lys; assay type: biochemical
Summary of the method: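 Recombinant SIRT6 was expressed in E. coli BL21 in LB with 100 μg/mL ampicillin at 37 °C. Expression was induced with 0.5 mmol/L IPTG at OD600 0.8, then grown 18 h at 16 °C and purified by an earlier method.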

[2] = target: T1, SIRT6; assay: In vitro nucleosome deacetylation assay; assay type: biochemical; conditions: Western blot
Summary of the method: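 Nucleosomes were isolated from HeLa cells and deacetylated in vitro by SIRT6 in the presence of NAD+. H3K9Ac and H3K18Ac were detected by Western blot.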

[3] = target: T1, SIRT6; assay: Biolayer interferometry; assay type: binding
[4] = test system: SIRT6 mutants (Y5A, T57A, P62A, D63A, P67A, H68A, V70A, P80A, K81A, Y257A); assay: FDL assay on SIRT6 Pocket Z mutants; assay type: biochemical, human
Summary of the method: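 SIRT6 point mutants were made by site-directed mutagenesis. Each plasmid was expressed separately in E. coli BL21 (LB, 100 μg/mL ampicillin, 37 °C), induced with 0.5 mmol/L IPTG at OD600 0.8 for 18 h at 16 °C, and purified as for wild type.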

[5] = target: HDAC1 (Homo sapiens, UniProt Q13547); assay: HDACs selectivity assay; assay type: biochemical
Summary of the method: (§1)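 Enzyme selectivity panel was run by an outside contract lab to its standard assay protocols. IC50 values came from dose–response fitting of the data points. Each experiment was done independently at least three times.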

[6] = target: HDAC2 (Homo sapiens, UniProt Q92769); assay: HDACs selectivity assay; assay type: biochemical
Summary of the method: as §1

[7] = target: T2, HDAC11 (Homo sapiens, UniProt Q96DB2); assay: HDACs selectivity assay; assay type: biochemical
T2 sequence (Q96DB2 1-347): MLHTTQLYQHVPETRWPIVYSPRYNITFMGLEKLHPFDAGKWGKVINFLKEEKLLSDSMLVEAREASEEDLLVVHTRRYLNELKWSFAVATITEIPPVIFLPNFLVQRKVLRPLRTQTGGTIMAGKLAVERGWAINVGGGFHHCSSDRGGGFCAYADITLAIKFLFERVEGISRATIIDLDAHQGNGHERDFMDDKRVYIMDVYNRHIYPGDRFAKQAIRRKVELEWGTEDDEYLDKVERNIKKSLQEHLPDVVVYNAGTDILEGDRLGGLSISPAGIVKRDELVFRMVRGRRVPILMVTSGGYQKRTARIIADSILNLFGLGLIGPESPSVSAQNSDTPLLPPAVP
Summary of the method: as §1

[8] = target: T3, SIRT3 (Homo sapiens, UniProt Q9NTG7); assay: HDACs selectivity assay; assay type: biochemical
T3 sequence (Q9NTG7 1-399): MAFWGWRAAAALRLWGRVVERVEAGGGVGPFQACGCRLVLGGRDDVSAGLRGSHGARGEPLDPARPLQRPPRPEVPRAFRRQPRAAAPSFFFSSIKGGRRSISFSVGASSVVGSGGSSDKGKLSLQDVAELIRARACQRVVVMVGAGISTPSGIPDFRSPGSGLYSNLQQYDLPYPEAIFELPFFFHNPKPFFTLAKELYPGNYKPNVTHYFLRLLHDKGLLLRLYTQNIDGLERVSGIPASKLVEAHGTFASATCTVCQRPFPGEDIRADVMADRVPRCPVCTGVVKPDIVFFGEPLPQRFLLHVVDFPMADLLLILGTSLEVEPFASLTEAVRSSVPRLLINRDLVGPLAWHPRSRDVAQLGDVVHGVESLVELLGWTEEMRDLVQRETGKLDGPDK
Summary of the method: as §1

[9] = target: T4, full-length SIRT7 (Homo sapiens, UniProt Q9NRC8); assay: Selectivity FDL deacetylation assay; assay type: biochemical
T4 sequence (Q9NRC8 1-400): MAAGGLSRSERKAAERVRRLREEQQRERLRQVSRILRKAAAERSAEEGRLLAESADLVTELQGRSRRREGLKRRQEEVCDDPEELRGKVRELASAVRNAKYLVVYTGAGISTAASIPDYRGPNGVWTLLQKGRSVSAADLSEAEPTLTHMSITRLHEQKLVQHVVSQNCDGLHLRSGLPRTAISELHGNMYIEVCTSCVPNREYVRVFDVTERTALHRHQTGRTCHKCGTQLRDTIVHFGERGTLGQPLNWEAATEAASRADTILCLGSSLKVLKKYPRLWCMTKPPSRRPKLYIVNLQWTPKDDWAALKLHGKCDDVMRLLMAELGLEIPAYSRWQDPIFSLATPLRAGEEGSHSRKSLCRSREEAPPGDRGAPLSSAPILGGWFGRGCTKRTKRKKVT

[10] = test system: MiaPaCa-2 cells; assay: Migration assay with xCELLigence RTCA-DP; assay type: cell-based; conditions: effect even at 5 μmol/L
[11] = test system: BXPC-3 cells; assay: Proliferation assay; assay type: cell-based; conditions: BXPC-3, up to 20 μmol/L, 48 h, CCK-8

T1 sequence (Q8N6T7 whole entry): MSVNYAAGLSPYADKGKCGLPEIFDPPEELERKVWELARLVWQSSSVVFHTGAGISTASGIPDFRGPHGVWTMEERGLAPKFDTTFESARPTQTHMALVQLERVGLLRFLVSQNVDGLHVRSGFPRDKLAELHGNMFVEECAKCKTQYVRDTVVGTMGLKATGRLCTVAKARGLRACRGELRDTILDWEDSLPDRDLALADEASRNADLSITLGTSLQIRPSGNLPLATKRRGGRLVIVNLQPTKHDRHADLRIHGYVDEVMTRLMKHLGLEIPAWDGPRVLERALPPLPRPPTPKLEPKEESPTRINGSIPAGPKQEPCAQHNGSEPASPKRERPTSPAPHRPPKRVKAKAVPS
HDAC2, sequence (Q92769 whole entry): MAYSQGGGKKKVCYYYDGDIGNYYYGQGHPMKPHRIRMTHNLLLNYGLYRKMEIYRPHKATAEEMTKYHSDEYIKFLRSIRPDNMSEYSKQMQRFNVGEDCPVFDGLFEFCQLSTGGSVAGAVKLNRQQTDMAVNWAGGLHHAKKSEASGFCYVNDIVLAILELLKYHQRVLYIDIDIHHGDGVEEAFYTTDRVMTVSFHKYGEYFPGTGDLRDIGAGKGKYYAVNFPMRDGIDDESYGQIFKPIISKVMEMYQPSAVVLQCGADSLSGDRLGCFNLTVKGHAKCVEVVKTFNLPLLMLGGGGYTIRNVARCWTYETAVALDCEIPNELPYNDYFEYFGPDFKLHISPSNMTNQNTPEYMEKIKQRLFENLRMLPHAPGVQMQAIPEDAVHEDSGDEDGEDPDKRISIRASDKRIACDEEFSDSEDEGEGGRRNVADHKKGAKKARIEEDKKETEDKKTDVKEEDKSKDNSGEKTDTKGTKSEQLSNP
HDAC1, sequence (Q13547 whole entry): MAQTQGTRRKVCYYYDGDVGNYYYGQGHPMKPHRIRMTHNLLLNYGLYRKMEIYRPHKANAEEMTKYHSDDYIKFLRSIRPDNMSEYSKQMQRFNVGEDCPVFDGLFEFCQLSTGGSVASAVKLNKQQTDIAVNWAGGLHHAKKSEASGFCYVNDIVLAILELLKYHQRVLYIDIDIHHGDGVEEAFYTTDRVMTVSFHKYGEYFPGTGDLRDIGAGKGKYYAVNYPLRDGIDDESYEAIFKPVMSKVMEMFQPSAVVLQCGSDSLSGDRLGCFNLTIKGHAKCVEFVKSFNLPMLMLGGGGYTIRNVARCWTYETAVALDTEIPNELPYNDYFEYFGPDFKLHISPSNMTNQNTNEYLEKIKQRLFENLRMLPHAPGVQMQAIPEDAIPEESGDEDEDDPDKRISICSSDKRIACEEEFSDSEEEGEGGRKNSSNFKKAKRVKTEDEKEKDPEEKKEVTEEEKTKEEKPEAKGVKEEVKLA

**Q.** Which results are given for `Nc1nonc1-n1cc(C(=O)N/N=C/c2cc(Cl)cc(C(F)(F)F)c2)nn1` [JYQ-42]?
**A.** IC50 [1]: 2.33 ± 0.17 µM; inhibition ratio at 50 μmol/L ([1]; FDL assay, substrate Ac-RHKK-Ac-AMC, 50 μmol/L compound): 85.3%; Effect ([1]; SIRT6 (Table 2)): Inhibition; inhibition of SIRT6 deacetylase activity on nucleosomes ([2]; 0.5 μmol/L): inhibit the deacetylase activity of SIRT6 significantly; inhibition of SIRT6 deacetylase activity on nucleosomes ([2]; 1 μmol/L): completely/totally inhibited; Kd [3]: 13.2 µM; IC50 values on SIRT6 mutants ([4]; Y5A, T57A, P62A, D63A, P67A, H68A, V70A, P80A, K81A, Y257A versus wild type): increased; inhibition of SIRT6 deacetylation, T57A and H68A mutants ([4]; mutations T57A and H68A): completely disrupted JYQ-42 inhibition; IC50 [5]: > 100 µM; IC50 [6]: > 100 µM; IC50 [7]: > 100 µM; IC50 [8]: > 100 µM; IC50 [9]: > 100 µM; migration of pancreatic cancer cells (RTCA cell index) [10]: dramatically attenuated; cell growth [11]: no significant impact on cell growth

Source: paper PMC8897208 (Acta Pharmaceutica Sinica. B, 2021)
